The record followed here is ChEMBL document CHEMBL1138925, “Design and synthesis of orally active pyrrolidin-2-one-based factor Xa inhibitors” (Bioorg Med Chem Lett, 2006).

A short description of data set [1]: Lipophilicity, log D by CHI assay at pH 7.4. Type of data set: physicochemical. Particulars: buffer, read-out: Log D.
Data set [2] can be described thus: Plasma clearance in Han Wistar rat at 1 mg/kg, iv and 2.5 mg/kg, po. Type of data set: ADME, organism-based. The procedure, abridged:
(§1)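 Male Han Wistar rats were given an intravenous bolus at a nominal 1 mg/kg, or oral gavage at a nominal 2.5 mg/kg.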

Data set [3] is described as follows: Half life in Han Wistar rat at 1 mg/kg, iv and 2.5 mg/kg, po. Type of data set: ADME, organism-based. Particulars: in vivo. The procedure, abridged:
as §1

Data set [4] can be described thus: Volume of distribution in Han Wistar rat at 1 mg/kg, iv and 2.5 mg/kg, po. Type of data set: ADME, organism-based. Particulars: in vivo, read-out: Vss. The procedure, abridged: as §1
Data set [5] is described as follows: Half life in Beagle dog at 1 mg/kg, iv and 1 mg/kg, po. Type of data set: ADME, organism-based, Canis lupus familiaris. Particulars: in vivo.
A short description of data set [6]: Oral bioavailability in Han Wistar rat at 1 mg/kg, iv and 2.5 mg/kg, po. Particulars: in vivo. Format: ADME, organism-based. The gist of the method:
as §1

A short description of data set [7]: Plasma clearance in Beagle dog at 1 mg/kg, iv and 1 mg/kg, po. Type of data set: ADME, organism-based, Canis lupus familiaris.
The nature of data set [8]: Oral bioavailability in Beagle dog at 1 mg/kg, iv and 1 mg/kg, po. Type of data set: ADME, organism-based, Canis lupus familiaris. Particulars: in vivo.
Data set [9] in a line: Volume of distribution in Beagle dog at 1 mg/kg, iv and 1 mg/kg, po. Type of data set: ADME, organism-based, Canis lupus familiaris. Particulars: in vivo, read-out: Vss.

Turning to `C[C@@H](C(=O)N1CC2CCC1CC2)N1CC[C@H](NS(=O)(=O)c2ccc3cc(Cl)ccc3c2)C1=O`, in data set [1], the chromatographic logD amounted to 2.94.

In turn, `C[C@@H](C(=O)N1CCOCC1)N1CC[C@H](N(C)S(=O)(=O)c2ccc3cc(Cl)ccc3c2)C1=O` returned a clearance in data set [2] of 15 mL/min/kg. In [3], this molecule showed a half-life of 30 min. Moreover, in [4], the Vd worked out at 0.4 L/kg.

Regarding `C[C@@H](C(=O)N1CCOCC1)N1CC[C@H](N(CC(=O)O)S(=O)(=O)c2ccc3cc(Cl)ccc3c2)C1=O`, in data set [2], the clearance was 37 mL/min/kg. The same molecule showed a half-life in [3] of 12 min. In data set [4], the Vd turned out to be 0.3 L/kg.

Take `C[C@@H](C(=O)N1CC2CNCC(C2)C1)N1CC[C@H](NS(=O)(=O)c2ccc3cc(Cl)ccc3c2)C1=O`: the chromatographic logD in data set [1] is 1.47.

`C[C@@H](C(=O)N1CCOCC1)N1CC[C@H](N(CC(N)=O)S(=O)(=O)c2ccc3cc(Cl)ccc3c2)C1=O` gave a clearance in data set [2] of 24 mL/min/kg. This molecule also gave a half-life in data set [3] of 18 min. Moreover, the Vd in [4] was 0.5 L/kg.

Turning to `C[C@@H](C(=O)N1CCOCC1)N1CC[C@H](NS(=O)(=O)c2ccc3cc(Cl)ccc3c2)C1=O`, the half-life in data set [5] was 126 min; in data set [3], 54 min. Moreover, the bioavailability in data set [6] amounted to 85%; in data set [8], 100%. The clearance in [7] came out at 2.7 mL/min/kg; in [2], 13 mL/min/kg. In [1], the chromatographic logD turned out to be 2.2. The Vd in data set [9] came to 0.44 L/kg; in [4], 0.6 L/kg.

Regarding `CCC(=O)CN([C@H]1CCN([C@@H](C)C(=O)N2CCOCC2)C1=O)S(=O)(=O)c1ccc2cc(Cl)ccc2c1`, the clearance in data set [2] came out at 37 mL/min/kg. The molecule further showed a half-life in data set [3] of 30 min. Besides, the Vd in data set [4] turned out to be 1.1 L/kg.
